From publication PMC8412899 (ACS Omega, 2021)
Each block holds one compound with its values, some of them ahead of it.

What was measured:
MCL-1 [1] = biological target: T1, MCL-1 (Homo sapiens, UniProt Q07820); experiment: FP; type: binding; conditions: FP MCL-1 Ki
[2] = Atropoisomer stability in solution; type: physicochemical
[3] = In vivo PK characteristics; set-up: species or system mice; conditions: mouse, iv, 12.5 mg/kg
MCL-1 [4] = biological target: T1, MCL-1; experiment: QA; type: binding; conditions: for Ki: QA MCL-1 Ki
cleaved PARP = experiment: In vivo PD: increase of cleaved PARP in AMO1 xenografted mice; conditions: for PARP activation (fold): AMO1 xenografted mice, 16 h after i.v. bolus treatment at 12.5 mg/kg
In short: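 Female CB-17 SCID mice (6–7 weeks) were implanted s.c. with 5 × 10⁶ AMO-1 cells in 50:50 medium:Matrigel. At ~200 mm³ tumor volume they were randomized, n = 3 per group. Test compound in 20% HPbCD/25 mM HCl was given as a single 12.5 mg/kg i.v. bolus. Cleaved PARP increase was measured in tumors 16 h later.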

NCI-H929 cells = experiment: MTT cell viability assay of NCI H929 cell line; type: cell-based
[5] = system: human multiple myeloma cell line xenograft (AMO-1); experiment: AMO-1 efficacy model; type: in vivo, mice; conditions: QD5, i.v. bolus; for %TGI (day): D14
In short: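 Female CB-17 SCID mice (6–7 weeks) received 5 × 10⁶ AMO-1 cells s.c. in the right flank, in 50:50 growth medium:Matrigel. At ~200 mm³ they were randomized, n = 8. Freshly prepared test compound in 20% HPbCD/25 mM HCl was given i.v. daily ×5. Calipers were read 2–3×/week; volume = length × width²/2. TGI was taken at the control group's last day and at maximum; TGD used a 500 mm³ median.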

[6] = indole analogue versus preceding benzofurane/benzothiophene analogues

T1 sequence (Q07820 whole entry): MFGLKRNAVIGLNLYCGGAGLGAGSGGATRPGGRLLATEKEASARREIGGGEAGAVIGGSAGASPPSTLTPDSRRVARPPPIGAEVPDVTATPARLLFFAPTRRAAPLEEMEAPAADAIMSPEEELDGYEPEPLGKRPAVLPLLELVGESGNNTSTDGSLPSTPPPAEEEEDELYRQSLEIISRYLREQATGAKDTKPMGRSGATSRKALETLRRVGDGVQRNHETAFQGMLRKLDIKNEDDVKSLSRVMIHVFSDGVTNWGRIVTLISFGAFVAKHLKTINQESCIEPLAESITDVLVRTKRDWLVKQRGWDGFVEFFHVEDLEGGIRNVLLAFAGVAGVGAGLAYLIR

AUC [3]: 34000 ng·h/mL | clearance [3]: 6 mL/min/kg
SMILES: COc1ccccc1-c1nccc(COc2ccccc2C[C@@H](Oc2ncnc3sc(-c4ccc(F)cc4)c(-c4ccc(OCCN5CCN(C)CC5)c(Cl)c4C)c23)C(=O)O)n1 [Compound 16a, (2R)-2-{[(5Sa)-5-{3-Chloro-2-methyl-4-[2-(4-methylpiperazin-1-yl)ethoxy]phenyl}-6-(4-fluorophenyl)thieno[2,3-d]pyrimidin-4-yl]oxy}-3-(2-{[2-(2-methoxyphenyl)pyrimidin-4-yl]methoxy}phenyl)propanoic Acid]

Ki (MCL-1 [4]): 0.1 nM
SMILES: COc1ccccc1-c1nccc(COc2ccccc2C[C@@H](Oc2ccnc3sc(-c4ccc(F)cc4)c(-c4ccc(OCCN5CCN(C)CC5)c(Cl)c4C)c23)C(=O)O)n1 [Compound 17, (2R)-2-{[(3Sa)-3-{3-Chloro-2-methyl-4-[2-(4-methylpiperazin-1-yl)ethoxy]phenyl}-2-(4-fluorophenyl)thieno[2,3-b]pyridin-4-yl]oxy}-3-(2-{[2-(2-methoxyphenyl)pyrimidin-4-yl]methoxy}phenyl)propanoic Acid]
PARP activation (fold) (cleaved PARP): 12 fold

Ki (MCL-1 [4]): 1.8 nM
SMILES: COc1ccccc1-c1nccc(COc2ccccc2C[C@@H](Oc2cccc3sc(-c4ccc(F)cc4)c(-c4ccc(OCCN5CCN(C)CC5)c(Cl)c4C)c23)C(=O)O)n1 [Compound 20, (2R)-2-{[(3Sa)-3-{3-Chloro-2-methyl-4-[2-(4-methylpiperazin-1-yl)ethoxy]phenyl}-2-(4-fluorophenyl)-1-benzothiophen-4-yl]oxy}-3-(2-{[2-(2-methoxyphenyl)pyrimidin-4-yl]methoxy}phenyl)propanoic Acid]
PARP activation (fold) (cleaved PARP): 156 fold

Ki (MCL-1 [4]): 0.64 nM | fold less active (MCL-1 [4]; compared to 16a, affinity and activity): about 20 fold | atropoisomer stability [2]: rapid isomerization
SMILES: COc1ccccc1-c1nccc(COc2ccccc2C[C@@H](Oc2ncnc3c2c(-c2ccc(OCCN4CCN(C)CC4)c(Cl)c2C)c(-c2ccc(F)cc2)n3C)C(=O)O)n1 [Compound 23, (2R)-2-[(5Sa)-5-[3-Chloro-2-methyl-4-[2-(4-methylpiperazin-1-yl)ethoxy]phenyl]-6-(4-fluorophenyl)-7-methyl-pyrrolo[2,3-d]pyrimidin-4-yl]oxy-3-[2-[[2-(2-methoxyphenyl)pyrimidin-4-yl]methoxy]phenyl]propanoic Acid]
PARP activation (fold) (cleaved PARP): 5 fold

Ki (MCL-1 [4]): 0.036 nM | AUC [3]: 56000 ng·h/mL | clearance [3]: 2.5 mL/min/kg
SMILES: COc1ccccc1-c1nccc(COc2ccccc2C[C@@H](Oc2ncnc3oc(-c4ccc(F)cc4)c(-c4ccc(OCCN5CCN(C)CC5)c(Cl)c4C)c23)C(=O)O)n1 [Compound 24, (2R)-2-{[5-{3-Chloro-2-methyl-4-[2-(4-methylpiperazin-1-yl)ethoxy]phenyl}-6-(4-fluorophenyl)furo[2,3-d]pyrimidin-4-yl]oxy}-3-(2-{[2-(2-methoxyphenyl)pyrimidin-4-yl]methoxy}phenyl)propanoic Acid]
cellular activity, fold less (NCI-H929 cells; than 16a): 10 fold | PARP activation (fold) (cleaved PARP): 129 fold | time to reach 500 mm^3 (median of the group) ([5]; 6.25 mpk): 28 | %TGI (day) ([5]; 6.25 mpk): 103.5 (D14) % | %TGI max (day) ([5]; 6.25 mpk, d7): 122.7 (d7) % | time to reach 500 mm^3 (median of the group) ([5]; 12.5 mpk): 37 | %TGI (day) ([5]; 12.5 mpk): 107.7 (D14) % | %TGI max (day) ([5]; 12.5 mpk, d2): 184.8 (d2) % | atropoisomer stability [2]: equilibrate rapidly in solution to give a 1:1 mixture

Ki (MCL-1 [4]): 0.61 nM | atropoisomer stability [2]: stable in solution
SMILES: COc1ccccc1-c1nccc(COc2ccccc2C[C@@H](Nc2ncnc3oc(-c4ccc(F)cc4)c(-c4ccc(OCCN5CCN(C)CC5)c(Cl)c4C)c23)C(=O)O)n1 [Compound 25, N-[(5Sa)-5-{3-Chloro-2-methyl-4-[2-(4-methylpiperazin-1-yl)ethoxy]phenyl}-6-(4-fluorophenyl)furo[2,3-d]pyrimidin-4-yl]-2-{[2-(2-methoxyphenyl)pyrimidin-4-yl]methoxy}-D-phenylalanine]
PARP activation (fold) (cleaved PARP): 60 fold | PARP activation, fold less (cleaved PARP; than for the hydroxy acid analogue): about 2 fold

The next lines start with the compound.

SMILES: CCc1c(-c2cccc(Cl)c2C)c2c(N[C@H](Cc3ccccc3)C(=O)O)ncnc2n1C (single isomer, unassigned) [Compound 2b, N-[(5Sa)-5-(3-Chloro-2-methylphenyl)-6-ethyl-7-methyl-7H-pyrrolo[2,3-d]pyrimidin-4-yl]-D-phenylalanine]
Ki (MCL-1 [1]): 8700 nM | atropoisomer stability [2]: stable under the testing conditions

SMILES: Cc1c(Cl)cccc1-c1c2n(c3ncnc(N[C@H](Cc4ccccc4)C(=O)O)c13)CCC2 [Compound 11, N-[5-(3-Chloro-2-methylphenyl)-7,8-dihydro-6H-pyrimido[5,4-b]pyrrolizin-4-yl]-D-phenylalanine]
atropoisomer stability [2]: facile interconversion of the atropoisomers in solution

SMILES: COc1ccccc1-c1nccc(COc2ccccc2C[C@@H](Nc2nccc3sc(-c4ccc(F)cc4)c(-c4ccc(OCCN5CCN(C)CC5)c(Cl)c4C)c23)C(=O)O)n1 [Compound 19, N-[3-{3-Chloro-2-methyl-4-[2-(4-methylpiperazin-1-yl)ethoxy]phenyl}-2-(4-fluorophenyl)thieno[3,2-c]pyridin-4-yl]-2-{[2-(2-methoxyphenyl)pyrimidin-4-yl]methoxy}-D-phenylalanine]
Ki (MCL-1 [4]): 1.2 nM | drop in affinity (MCL-1 [4]; compared to 16b): 2–4 fold | drop in cellular activity (NCI-H929 cells; compared to 16b): 2–4 fold

SMILES: COc1ccccc1-c1nccc(COc2ccccc2C[C@@H](Oc2cccc3c2c(-c2ccc(OCCN4CCN(C)CC4)c(Cl)c2C)c(-c2ccc(F)cc2)n3C)C(=O)O)n1 [Compound 22, (2R)-2-{[(3Sa)-3-{3-Chloro-2-methyl-4-[2-(4-methylpiperazin-1-yl)ethoxy]phenyl}-2-(4-fluorophenyl)-1-methyl-1H-indol-4-yl]oxy}-3-(2-{[2-(2-methoxyphenyl)pyrimidin-4-yl]methoxy}phenyl)propanoic Acid]
Ki (MCL-1 [4]): 2.3 nM | drop of on-target affinity (MCL-1 [4]; [6]): ca. 2 fold | drop of cellular activity (NCI-H929 cells; [6]): ca. 2 fold

SMILES: COc1ccccc1-c1nccc(COc2ccccc2C[C@@H](Oc2nccc3nc(-c4ccc(F)cc4)c(-c4ccc(OCCN5CCN(C)CC5)c(Cl)c4C)n23)C(=O)O)n1 [Compound 26, (2R)-2-{[(3Ra)-3-{3-Chloro-2-methyl-4-[2-(4-methylpiperazin-1-yl)ethoxy]phenyl}-2-(4-fluorophenyl)imidazo[1,2-c]pyrimidin-5-yl]oxy}-3-(2-{[2-(2-methoxyphenyl)pyrimidin-4-yl]methoxy}phenyl)propanoic Acid]
Ki (MCL-1 [4]): 8.2 nM | drop in affinity (MCL-1 [4]; compared to 16a): 200 fold | drop in cellular activity (NCI-H929 cells; compared to 16a): 200 fold
